From ChEMBL document CHEMBL1128342, “Novel thiazole-based heterocycles as selective inhibitors of fibrinogen-mediated platelet aggregation” (J Med Chem, 1995)

Experiments:
[1] = In vitro inhibition of thrombin-induced platelet aggregation.; format: functional; conditions: Homo sapiens
[2] = biological target: T1, Integrin alpha-IIb/beta-3 (Homo sapiens, UniProt P05106+P08514); test: Inhibition of [125I]fibrinogen binding to human Fibrinogen Receptor at 50 uM; format: protein-complex assay
Outline: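 Human PRP with aspirin (50 μM, 37 °C, 20 min), pH 6.5, PGE1 0.9 μM; platelets gel-filtered, 1×10^8 per tube, thrombin-activated 2 min at room temperature, then hirudin. Compound plus [125I]fibrinogen (0.1 μM final) 10 min room temperature; platelets spun through silicone oil and pellet counted. Nonspecific binding with 4 mg/mL unlabeled fibrinogen; triplicates; % inhibition of specific binding vs fibrinogen alone.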

[3] = biological target: T1, Integrin alpha-IIb/beta-3; test: Inhibition of [125I]fibrinogen binding to human Fibrinogen Receptor.; format: protein-complex assay
Target sequence in this assay (P05106 27-788 limits assumed): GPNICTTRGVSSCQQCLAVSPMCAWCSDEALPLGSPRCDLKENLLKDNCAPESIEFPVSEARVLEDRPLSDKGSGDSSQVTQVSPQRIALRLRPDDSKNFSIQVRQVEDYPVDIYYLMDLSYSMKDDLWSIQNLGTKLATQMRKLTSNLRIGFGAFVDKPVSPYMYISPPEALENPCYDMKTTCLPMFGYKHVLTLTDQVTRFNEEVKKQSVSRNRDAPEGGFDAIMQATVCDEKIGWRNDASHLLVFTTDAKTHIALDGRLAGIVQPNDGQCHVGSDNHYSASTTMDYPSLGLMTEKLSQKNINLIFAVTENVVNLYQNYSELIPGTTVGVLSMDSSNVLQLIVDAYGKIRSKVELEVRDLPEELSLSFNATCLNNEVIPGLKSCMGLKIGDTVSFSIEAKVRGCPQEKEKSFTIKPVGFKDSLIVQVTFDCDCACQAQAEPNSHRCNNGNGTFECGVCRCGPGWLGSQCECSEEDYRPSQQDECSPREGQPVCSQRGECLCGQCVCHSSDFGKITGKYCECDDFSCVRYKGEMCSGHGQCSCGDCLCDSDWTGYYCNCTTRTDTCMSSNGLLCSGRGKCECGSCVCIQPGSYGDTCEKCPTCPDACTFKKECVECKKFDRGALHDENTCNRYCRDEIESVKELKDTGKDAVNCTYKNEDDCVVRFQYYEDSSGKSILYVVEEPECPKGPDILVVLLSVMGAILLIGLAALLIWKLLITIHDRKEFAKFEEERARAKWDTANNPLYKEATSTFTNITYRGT
Target sequence in this assay (P08514 32-887 limits assumed): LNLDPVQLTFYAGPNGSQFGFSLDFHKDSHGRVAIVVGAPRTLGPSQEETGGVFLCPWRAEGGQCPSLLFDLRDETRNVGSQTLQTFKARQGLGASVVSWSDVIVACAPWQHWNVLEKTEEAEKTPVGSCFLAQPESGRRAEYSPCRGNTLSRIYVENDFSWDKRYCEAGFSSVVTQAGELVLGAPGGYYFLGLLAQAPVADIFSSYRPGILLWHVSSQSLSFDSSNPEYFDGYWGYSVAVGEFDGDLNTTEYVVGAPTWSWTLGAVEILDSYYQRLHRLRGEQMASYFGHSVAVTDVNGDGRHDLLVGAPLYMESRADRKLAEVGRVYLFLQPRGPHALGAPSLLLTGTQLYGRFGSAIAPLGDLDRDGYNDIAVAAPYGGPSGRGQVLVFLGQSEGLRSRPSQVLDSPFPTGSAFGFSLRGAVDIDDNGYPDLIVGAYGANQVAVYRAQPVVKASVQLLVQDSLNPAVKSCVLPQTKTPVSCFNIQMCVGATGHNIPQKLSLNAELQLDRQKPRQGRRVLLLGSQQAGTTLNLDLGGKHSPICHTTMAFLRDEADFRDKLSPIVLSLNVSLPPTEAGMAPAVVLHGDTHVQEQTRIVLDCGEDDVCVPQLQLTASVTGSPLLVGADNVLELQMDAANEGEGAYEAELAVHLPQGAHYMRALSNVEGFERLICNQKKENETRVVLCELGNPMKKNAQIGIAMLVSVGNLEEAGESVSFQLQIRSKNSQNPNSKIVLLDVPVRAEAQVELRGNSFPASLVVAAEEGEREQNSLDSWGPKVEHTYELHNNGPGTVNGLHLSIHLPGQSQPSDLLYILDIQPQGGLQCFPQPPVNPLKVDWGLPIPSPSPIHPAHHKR
Target sequence in this assay (P08514 891-1039 limits assumed): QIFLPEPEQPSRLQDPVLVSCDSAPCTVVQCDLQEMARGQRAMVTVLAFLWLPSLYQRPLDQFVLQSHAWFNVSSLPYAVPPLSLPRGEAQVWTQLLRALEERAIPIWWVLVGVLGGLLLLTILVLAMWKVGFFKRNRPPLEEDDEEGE

[4] = biological target: T1, Integrin alpha-IIb/beta-3; test: Inhibition of thrombin-induced platelet aggregation at 50 uM; format: functional

SMILES	IC50 [1]	inhibition [2]	IC50 [3]	inhibition [4]
CCN(CC)CCCNC(=O)c1cnn(-c2nc(-c3ccc(OC)cc3)cs2)c1C(F)(F)F	12.5 µM	57%		
NCCCNC(=O)c1cnn(-c2nc(-c3cccc(C(F)(F)F)c3)cs2)c1C(F)(F)F	14 µM		12.3 µM	
CCN(CC)CCCCCCCNC(=O)c1cnn(-c2nc(-c3cccc(C(F)(F)F)c3)cs2)c1C(F)(F)F		0%		35%
CCN(CC)CCCNC(=O)c1cnn(-c2nc(-c3ccc(C(F)(F)F)cc3)cs2)c1C(F)(F)F	9.1 µM		40 µM	
CC(=O)Oc1ccccc1C(=O)O [ASPIRIN]	> 100 µM			
CCN(CC)CCCNC(=O)c1cnn(-c2nc(-c3ccc(Cl)cc3)cs2)c1C(F)(F)F	6.8 µM		45 µM	
CCN(CC)CCCNC(=O)c1cnn(-c2nc(-c3cccc(C(F)(F)F)c3)cs2)c1C(F)(F)F			4.1 µM	
O=C(NCCCN1CCCCC1)c1cnn(-c2nc(-c3cccc(C(F)(F)F)c3)cs2)c1C(F)(F)F	10.9 µM		30 µM	
NCCCCNC(=O)c1cnn(-c2nc(-c3cccc(C(F)(F)F)c3)cs2)c1C(F)(F)F	4.8 µM		18.3 µM	
CCN(CC)CCCNC(=O)c1cnn(-c2nc(-c3cccc(C)c3)cs2)c1C(F)(F)F	25 µM		50 µM	
N=C(N)CCCNC(=O)c1cnn(-c2nc(-c3cccc(C(F)(F)F)c3)cs2)c1C(F)(F)F	13 µM		23 µM	
CN(C)/C=N/CCCNC(=O)c1cnn(-c2nc(-c3cccc(C(F)(F)F)c3)cs2)c1C(F)(F)F	13.7 µM		15.6 µM	
O=C(NCCCNc1ccccc1)c1cnn(-c2nc(-c3cccc(C(F)(F)F)c3)cs2)c1C(F)(F)F		0%		18%
N=C(N)NCCCNC(=O)c1cnn(-c2nc(-c3cccc(C(F)(F)F)c3)cs2)c1C(F)(F)F	11.8 µM		17.5 µM	
CCN(CC)CCCNC(=O)c1cnn(-c2nc(-c3cccc(C(F)(F)F)c3)c(C(=O)O)s2)c1C(F)(F)F				30%
CC(C)NCCCNC(=O)c1cnn(-c2nc(-c3cccc(C(F)(F)F)c3)cs2)c1C(F)(F)F	6.7 µM		11.2 µM	
O=C(NCCCN1CCCC1=O)c1cnn(-c2nc(-c3cccc(C(F)(F)F)c3)cs2)c1C(F)(F)F		0%		0%
N=C(N)NCCC[C@H](N)C(=O)NCC(=O)N[C@@H](CC(=O)O)C(=O)N[C@@H](CO)C(=O)O	30 µM			
COc1ccc(CCNC(=O)C(CC(=O)O)NC(=O)CCCCCCCN=C(N)N)cc1 (centres undefined)	7.9 µM		9 µM	
O=C(NCCCNC1CCCCC1)c1cnn(-c2nc(-c3cccc(C(F)(F)F)c3)cs2)c1C(F)(F)F	6.1 µM		25 µM	
O=C(NCCCn1ccnc1)c1cnn(-c2nc(-c3cccc(C(F)(F)F)c3)cs2)c1C(F)(F)F		0%		33%
NCCCCCNC(=O)c1cnn(-c2nc(-c3cccc(C(F)(F)F)c3)cs2)c1C(F)(F)F	11.5 µM	61%		
CCN(CC)CCCNC(=O)c1cnn(-c2nc(-c3ccccc3)cs2)c1C(F)(F)F	30 µM		50 µM	
CCN(CC)CCCNC(=O)c1cnn(-c2nc(-c3ccc(C)cc3)cs2)c1C(F)(F)F	8.2 µM		70 µM	
NCCNC(=O)c1cnn(-c2nc(-c3cccc(C(F)(F)F)c3)cs2)c1C(F)(F)F		44%		
CCCNCCCNC(=O)c1cnn(-c2nc(-c3cccc(C(F)(F)F)c3)cs2)c1C(F)(F)F	14.3 µM		10 µM	
CCN(CC)CCCNC(=O)c1cnn(-c2nc(-c3cccc(C(F)(F)F)c3)c(Br)s2)c1C(F)(F)F	2.7 µM		1.3 µM	
